Results taken from ChEMBL document CHEMBL3779833, “Hydroxyurea derivatives of irofulven with improved antitumor efficacy” (Bioorg Med Chem Lett, 2016).
Activity calls are given as the source filed them. No cut-off for these calls is given here.

Assays:
[1] = Cytotoxicity against human CHRF-288-11 cells after 48 hrs by trypan blue exclusion assay; format: cell-based
Procedure, shortened: (§1)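 Cells exposed to drug for 48 h; growth measured by trypan blue exclusion. IC50 is the concentration giving 50% growth inhibition; values reported in nM.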

[2] = Cytotoxicity against human MV522 cells after 48 hrs by trypan blue exclusion assay; format: functional, cell-based; settings: MV522, 48 h; procedure, shortened: as §1
786-0 = experiment: Cytotoxicity against human 786-0 cells after 48 hrs by sulforhodamine B assay; format: functional, cell-based; settings: 786-0, 48 h
[3] = Selectivity index, ratio of IC50 for human CHRF-288-11 cells to IC50 for human MV522 cells; format: functional
Procedure, shortened: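 Ratio of the IC50 in megakaryocytic CHRF 288-11 (non-target) cells to the IC50 in MV522 adenocarcinoma (target) cells.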

U-251 = experiment: Cytotoxicity against human U251 cells after 48 hrs by sulforhodamine B assay; format: functional, cell-based; settings: U-251, 48 h
[4] = Cytotoxicity against human DU145 cells after 48 hrs by sulforhodamine B assay; format: functional, cell-based; settings: DU-145, 48 h, read-out: pIC50 (converted)
[5] = Cytotoxicity against human IGROV1 cells after 48 hrs by sulforhodamine B assay; format: functional, cell-based; settings: IGROV-1, 48 h
[6] = Cytotoxicity against human SNB75 cells after 48 hrs by sulforhodamine B assay; format: functional, cell-based; settings: SNB-75, 48 h
[7] = Cytotoxicity against human SNB19 cells after 48 hrs by sulforhodamine B assay; format: functional, cell-based; settings: SNB-19, 48 h
T47D = experiment: Cytotoxicity against human T47D cells after 48 hrs by sulforhodamine B assay; format: functional, cell-based
NCI-H226 = experiment: Cytotoxicity against human NCI-H226 cells after 48 hrs by sulforhodamine B assay; format: functional, cell-based; settings: NCI-H226, 48 h
M14 = experiment: Cytotoxicity against human M14 cells after 48 hrs by sulforhodamine B assay; format: functional, cell-based; settings: M14, 48 h
[8] = Cytotoxicity against human TK10 cells after 48 hrs by sulforhodamine B assay; format: functional, cell-based; settings: TK-10, 48 h
EKVX = experiment: Cytotoxicity against human EKVX cells after 48 hrs by sulforhodamine B assay; format: functional, cell-based
[9] = Cytotoxicity against human HOP92 cells after 48 hrs by sulforhodamine B assay; format: functional, cell-based; settings: HOP-92, 48 h
ACHN = experiment: Cytotoxicity against human ACHN cells after 48 hrs by sulforhodamine B assay; format: functional, cell-based
SK-MEL-28 = experiment: Cytotoxicity against human SK-MEL-28 cells after 48 hrs by sulforhodamine B assay; format: functional, cell-based; settings: SK-MEL-28, 48 h
NCI-H322M = experiment: Cytotoxicity against human NCI-H322M cells after 48 hrs by sulforhodamine B assay; format: functional, cell-based
Malme-3M = experiment: Cytotoxicity against human MALME-3M cells after 48 hrs by sulforhodamine B assay; format: functional, cell-based
[10] = Cytotoxicity against human OVCAR3 cells after 48 hrs by sulforhodamine B assay; format: functional, cell-based; settings: OVCAR-3, 48 h
NCI-H23 = experiment: Cytotoxicity against human NCI-H23 cells after 48 hrs by sulforhodamine B assay; format: functional, cell-based; settings: NCI-H23, 48 h
[11] = Cytotoxicity against human LOXIMVI cells after 48 hrs by sulforhodamine B assay; format: functional, cell-based; settings: LOX IMVI
[12] = Cytotoxicity against human HOP62 cells after 48 hrs by sulforhodamine B assay; format: functional, cell-based; settings: HOP-62, 48 h
[13] = Cytotoxicity against human HCC2998 cells after 48 hrs by sulforhodamine B assay; format: functional, cell-based; settings: HCC 2998, 48 h
NCI-H522 = experiment: Cytotoxicity against human NCI-H522 cells after 48 hrs by sulforhodamine B assay; format: functional, cell-based; settings: NCI-H522, 48 h
[14] = Cytotoxicity against human PC3 cells after 48 hrs by sulforhodamine B assay; format: functional, cell-based; settings: PC-3, 48 h
A549 = experiment: Cytotoxicity against human A549 cells after 48 hrs by sulforhodamine B assay; format: functional, cell-based; settings: A549, 48 h, read-out: pIC50 (converted)
[15] = Cytotoxicity against human UACC257 cells after 48 hrs by sulforhodamine B assay; format: functional, cell-based; settings: UACC-257, 48 h
A498 = experiment: Cytotoxicity against human A498 cells after 48 hrs by sulforhodamine B assay; format: functional, cell-based; settings: A498, 48 h
[16] = Cytotoxicity against human OVCAR5 cells after 48 hrs by sulforhodamine B assay; format: functional, cell-based; settings: OVCAR-5, 48 h
[17] = Cytotoxicity against human HCT116 cells after 48 hrs by sulforhodamine B assay; format: functional, cell-based; settings: HCT-116, 48 h
MV522 = experiment: Antitumor activity against human MV522 cells xenografted in Balb/c nu/nu mouse assessed as inhibition of tumor growth at 10 mg/kg, ip administered thrice a week for 3 weeks; format: functional, organism-based
Procedure, shortened: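 MV522 tumour xenografts in Balb/c nu/nu mice; drugs given intraperitoneally 3 times a week for 3 consecutive weeks at 10 mg/kg, the dose compared across agents; N = 8 per group.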

[18] = Cytotoxicity against human SF539 cells after 48 hrs by sulforhodamine B assay; format: functional, cell-based; settings: SF-539, 48 h
[19] = Cytotoxicity against human Hs 578T cells after 48 hrs by sulforhodamine B assay; format: functional, cell-based
NCI-H460 = experiment: Cytotoxicity against human NCI-H460 cells after 48 hrs by sulforhodamine B assay; format: functional, cell-based; settings: NCI-H460, 48 h, read-out: pIC50 (converted)
MDA-MB-435 = experiment: Cytotoxicity against human MDA-MB-435 cells after 48 hrs by sulforhodamine B assay; format: functional, cell-based; settings: MDA-MB-435, 48 h
SK-MEL-2 = experiment: Cytotoxicity against human SK-MEL-2 cells after 48 hrs by sulforhodamine B assay; format: functional, cell-based; settings: SK-MEL-2, 48 h
[20] = Cytotoxicity against human SF295 cells after 48 hrs by sulforhodamine B assay; format: functional, cell-based; settings: SF-295, 48 h
[21] = Cytotoxicity against human UO31 cells after 48 hrs by sulforhodamine B assay; format: functional, cell-based; settings: UO-31, 48 h
[22] = Cytotoxicity against human BT549 cells after 48 hrs by sulforhodamine B assay; format: functional, cell-based; settings: BT-549, 48 h
[23] = Cytotoxicity against human SKOV3 cells after 48 hrs by sulforhodamine B assay; format: functional, cell-based; settings: SK-OV-3, 48 h
[24] = Cytotoxicity against human NCI-ADR-RES cells after 48 hrs by sulforhodamine B assay; format: functional, cell-based
HT-29 = experiment: Cytotoxicity against human HT-29 cells after 48 hrs by sulforhodamine B assay; format: functional, cell-based; settings: HT-29, 48 h
SK-MEL-5 = experiment: Cytotoxicity against human SK-MEL-5 cells after 48 hrs by sulforhodamine B assay; format: functional, cell-based; settings: SK-MEL-5, 48 h
[25] = Cytotoxicity against human RXF393 cells after 48 hrs by sulforhodamine B assay; format: functional, cell-based; settings: RXF 393, 48 h
[26] = Cytotoxicity against human OVCAR8 cells after 48 hrs by sulforhodamine B assay; format: functional, cell-based; settings: OVCAR-8, 48 h
[27] = Cytotoxicity against human SW620 cells after 48 hrs by sulforhodamine B assay; format: functional, cell-based; settings: SW-620, 48 h
[28] = Cytotoxicity against human HCT15 cells after 48 hrs by sulforhodamine B assay; format: functional, cell-based; settings: HCT-15, 48 h
[29] = Cytotoxicity against human SF268 cells after 48 hrs by sulforhodamine B assay; format: functional, cell-based; settings: SF-268, 48 h
MDA-MB-231 = experiment: Cytotoxicity against human MDA-MB-231 cells after 48 hrs by sulforhodamine B assay; format: functional, cell-based; settings: MDA-MB-231, 48 h
SN12C = experiment: Cytotoxicity against human SN12C cells after 48 hrs by sulforhodamine B assay; format: functional, cell-based
MCF7 = experiment: Cytotoxicity against human MCF7 cells after 48 hrs by sulforhodamine B assay; format: functional, cell-based; settings: MCF7, 48 h
[30] = Cytotoxicity against human COLO205 cells after 48 hrs by sulforhodamine B assay; format: functional, cell-based; settings: COLO 205, 48 h
[31] = Cytotoxicity against human Caki1 cells after 48 hrs by sulforhodamine B assay; format: functional, cell-based; settings: CAKI-1, 48 h
KM12 = experiment: Cytotoxicity against human KM12 cells after 48 hrs by sulforhodamine B assay; format: functional, cell-based; settings: KM12, 48 h
[32] = Cytotoxicity against human OVCAR4 cells after 48 hrs by sulforhodamine B assay; format: functional, cell-based; settings: OVCAR-4, 48 h

CC(=O)ON(CC1=C(C)C=C2C(=O)[C@](C)(O)C3(CC3)C(C)=C21)C(N)=O
IC50 [1]: 1900 nM

NC(=O)NO [HYDROXYUREA]
IC50 [2]: > 650000 nM

CC1=C(CO)C2=C(C)C3(CC3)[C@@](C)(O)C(=O)C2=C1 [IROFULVEN]
IC50 (786-0): 200 nM
Ratio IC50 [3]: 4.1
IC50 (U-251): 316 nM
IC50 [4]: < 100 nM
IC50 [5]: 158 nM
IC50 [6]: 200 nM
IC50 [7]: 316 nM
IC50 (T47D): 200 nM
IC50 (NCI-H226): 200 nM
IC50 (M14): 251 nM
IC50 [8]: 251 nM
IC50 (EKVX): 200 nM
IC50 [9]: 316 nM
IC50 (ACHN): 251 nM
IC50 (SK-MEL-28): 631 nM
IC50 (NCI-H322M): 251 nM
IC50 (Malme-3M): 200 nM
IC50 [10]: 251 nM
IC50 (NCI-H23): 79.4 nM
IC50 [11]: 631 nM
IC50 [12]: 158 nM
IC50 [13]: 158 nM
IC50 (NCI-H522): 158 nM
IC50 [14]: 251 nM
IC50 (A549): < 126 nM
IC50 [15]: 251 nM
IC50 (A498): 200 nM
IC50 [16]: 158 nM
IC50 [17]: 200 nM
TGI (MV522): Active
IC50 [18]: 158 nM
IC50 [19]: 316 nM
IC50 (NCI-H460): < 50.1 nM
IC50 (MDA-MB-435): 1580 nM
IC50 (SK-MEL-2): 200 nM
IC50 [20]: 316 nM
IC50 [21]: 200 nM
IC50 [22]: 316 nM
IC50 [23]: 251 nM
IC50 [24]: 251 nM
IC50 (HT-29): 251 nM
IC50 [2]: 70 nM
IC50 (SK-MEL-5): 158 nM
IC50 [25]: 50.1 nM
IC50 [26]: 200 nM
IC50 [1]: 290 nM
IC50 [27]: 631 nM
IC50 [28]: 316 nM
IC50 [29]: 251 nM
IC50 (MDA-MB-231): 316 nM
IC50 (SN12C): 398 nM
IC50 (MCF7): 251 nM
IC50 [30]: 158 nM
IC50 [31]: 251 nM
IC50 (KM12): 631 nM
IC50 [32]: 251 nM

CC1=C(CN(O)C(N)=O)C2=C(C)C3(CC3)[C@@](C)(O)C(=O)C2=C1 [LP-184]
IC50 (786-0): 126 nM
Ratio IC50 [3]: 41.9
IC50 (U-251): 126 nM
IC50 [4]: < 10 nM
IC50 [5]: 25.1 nM
IC50 [6]: 31.6 nM
IC50 [7]: 126 nM
IC50 (T47D): 63.1 nM
IC50 (NCI-H226): 200 nM
IC50 (M14): 200 nM
IC50 [8]: 31.6 nM
IC50 (EKVX): 316 nM
IC50 [9]: 39.8 nM
IC50 (ACHN): 31.6 nM
IC50 (SK-MEL-28): 126 nM
IC50 (NCI-H322M): 100 nM
IC50 (Malme-3M): 126 nM
IC50 [10]: 50.1 nM
IC50 (NCI-H23): 15.8 nM
IC50 [11]: 316 nM
IC50 [12]: 25.1 nM
IC50 [13]: 12.6 nM
IC50 (NCI-H522): 1000 nM
IC50 [14]: 398 nM
IC50 (A549): < 10 nM
IC50 [15]: 251 nM
IC50 (A498): 31.6 nM
IC50 [16]: 25.1 nM
IC50 [17]: 158 nM
TGI (MV522): Active
IC50 [18]: 20 nM
IC50 [19]: 501 nM
IC50 (NCI-H460): < 10 nM
IC50 (MDA-MB-435): 398 nM
IC50 (SK-MEL-2): 398 nM
IC50 [20]: 50.1 nM
IC50 [21]: 25.1 nM
IC50 [22]: 158 nM
IC50 [23]: 316 nM
IC50 [24]: 158 nM
IC50 (HT-29): 126 nM
IC50 [2]: 210 nM
IC50 (SK-MEL-5): 63.1 nM
IC50 [25]: 15.8 nM
IC50 [26]: 316 nM
IC50 [1]: 8800 nM
IC50 [27]: 15800 nM
IC50 [28]: 126 nM
IC50 [29]: 20 nM
IC50 (MDA-MB-231): 251 nM
IC50 (SN12C): 316 nM
IC50 (MCF7): 1260 nM
IC50 [30]: 25.1 nM
IC50 [31]: 50.1 nM
IC50 (KM12): 398 nM
IC50 [32]: 100 nM
